Assay outcomes: PubChem, several laboratories
A selection: hits, their analogues and other compounds. The true share with any hit is near 2.9%.
HCV core dimer: HCV core protein dimerization inhibition. TR-FRET GST/Flag-core106 dimerization, 1536-well. AID 1899. actives 0.33% (n = 300,000). inhibition, % at 5 µM;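 active = inhibition above the mean of all tested compounds plus 3 SD, set per screening campaign, cut at about 45% in these data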
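System – GST-tagged and Flag-tagged HCV core protein residues 1-106 · Repeats – one well for each compound · Technique – TR-FRET 671 and 617 nm emission · Doses – one concentration, 5 µM, in 0.5% DMSO · Times – 4 h, 22.5 °C incubation · Also added – Eu donor and XL665 acceptor anti-tag antibodies · Measure – percent inhibition of core106 dimerization signal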
PRMT1 FP inh: inhibitors of human PRMT1; recombinant PRMT1, activity-based probe fluorescence polarization; AID 652257; actives 1.3% (n = 370,000); inhibition, % at 2.79 µM;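 active = inhibition above about 21% made by adding two undisclosed values, limit read from the data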
HCV NS3 hel inh: HCV NS3 helicase inhibition; NS3 helicase DNA unwinding, Cy5 molecular beacon fluorescence; inhibition, % at 10.9 µM; AID 1800; actives 0.56% (n = 290,000);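 active = inhibition above the mean of all tested compounds plus 3 SD, set per campaign, cut at about 35% in these data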;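 note: 0% = DMSO wells and 100% = thioflavine S control wells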
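System: NS3 helicase fragment of HCV / Schedule: 1 h at 25 °C / Control set: DMSO alone as 0% and 110 µM thioflavine S as 100% / Reagent: Cy5/quencher beacon DNA duplex and ATP to start / Technique: Cy5 fluorescence / Replication: singlicate / Evaluation: % inhibition of end-to-start signal ratio versus controls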
A3G deaminase: inhibitors of human APOBEC3G DNA deaminase; recombinant A3G, ssDNA deamination FAM/TAMRA fluorescence; actives 0.28% (n = 330,000); inhibition, % at 20 µM;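 active = inhibition of at least 40% at 20 µM, with no more than 30% in the related APOBEC3A deaminase screen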;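 note: plate controls were DMSO wells with A3G for no effect and wells lacking A3G enzyme for full effect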
Target sequence (Q9HC16 whole entry, looked up): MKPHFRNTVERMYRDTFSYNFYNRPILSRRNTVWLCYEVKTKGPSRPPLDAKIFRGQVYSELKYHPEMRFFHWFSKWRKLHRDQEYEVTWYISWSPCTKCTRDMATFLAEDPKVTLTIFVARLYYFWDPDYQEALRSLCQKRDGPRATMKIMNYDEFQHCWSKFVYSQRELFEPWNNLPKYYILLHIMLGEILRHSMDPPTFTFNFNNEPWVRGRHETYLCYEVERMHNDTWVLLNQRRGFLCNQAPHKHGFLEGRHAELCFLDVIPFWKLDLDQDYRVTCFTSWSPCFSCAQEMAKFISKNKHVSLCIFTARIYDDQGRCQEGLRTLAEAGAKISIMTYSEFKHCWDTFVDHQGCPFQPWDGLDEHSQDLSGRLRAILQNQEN
ABHD5 PLIN5 PPI: inhibitors of human ABHD5-perilipin-5 interaction | Q00G26+Q8WTS1 | Split G. princeps luciferase complementation, luminescence, 4 h | inhibition, % at 4 µM | actives 0.78% (n = 360,000) | AID 602281;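 active = inhibition above the mean inhibition across every tested compound plus 3 SD, cut at about 22% in these data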;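 note: 0% = DMSO only wells and the 100% control is not disclosed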
A3A deaminase: inhibitors of human APOBEC3A DNA deaminase; P31941; recombinant A3A, FAM/TAMRA ssDNA deamination fluorescence; inhibition, % at 20 µM; actives 0.41% (n = 330,000);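 active = at least 40% inhibition at 20 µM here, with at most 30% in a related deaminase screen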;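 note: plate controls were A3A with DMSO for no effect and wells lacking A3A enzyme for full effect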
Target sequence (P31941 whole entry, looked up): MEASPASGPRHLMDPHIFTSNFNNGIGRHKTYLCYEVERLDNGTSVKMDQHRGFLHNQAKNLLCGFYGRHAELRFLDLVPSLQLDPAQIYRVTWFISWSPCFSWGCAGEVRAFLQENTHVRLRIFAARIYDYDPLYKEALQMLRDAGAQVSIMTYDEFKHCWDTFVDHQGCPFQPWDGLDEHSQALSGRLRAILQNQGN
ABHD5-PLIN5 conf: confirmation of human ABHD5-PLIN5 interaction inhibitors; shares compounds with ABHD5 PLIN5 PPI; biochemical ABHD5-PLIN5 interaction, luminescence; inhibition, % at 4 µM; actives 67% (n = 2,200); in the data active = inhibition above about 23%;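 note: 0% = DMSO vehicle wells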
HNF4 split-luc: active in HNF4 split-luciferase counter-screen for ABHD5-PLIN5 inhibitors; shares compounds with ABHD5 PLIN5 PPI; HNF4 dimerization, luminescence, biochemical; inhibition, % at 4 µM; actives 77% (n = 2,200);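 active = mean inhibition across replicate wells exceeding the computed hit threshold, cut at about 13% in these data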;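 note: light from luciferase halves that rejoin when HNF4 fusion proteins dimerize; 0% = DMSO only wells and the 100% control is not given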
* = called active by the depositor; / = no result shown.

SMILES	HCV core dimer	PRMT1 FP inh	HCV NS3 hel inh	A3G deaminase	ABHD5 PLIN5 PPI	A3A deaminase	ABHD5-PLIN5 conf	HNF4 split-luc
O=C1C(=Cc2ccccn2)CCc2ccccc21	/	1	/	/	25*	/	60*	46*
C=CCN(c1ccccc1)S(=O)(=O)c1cccc(C(=O)Nc2ncccc2C)c1	2	0	/	-9	-5	-5	/	/
COc1ccccc1/C=C/C(C)=O	-6	0	2	-1	10	12	/	/
C=C1C(=O)O[C@H]2[C@H]1[C@H](OC(=O)/C(C)=C\C)C[C@]1(CO1)[C@@H]1[C@H](OC(C)=O)C=C(C)[C@]21O	/	-2	/	/	25*	/	46*	40*
COc1cc(SC)ccc1C(=O)N1CCc2ccccc21	4	-1	2	-2	3	-1	/	/
Cc1c(Cl)ccc2c(C(=O)NCCN3CCCCC3)cc(-c3ccccn3)nc12	-2	0	-39	1	22	6	/	/
CCOC(=O)[C@]12CCCC=C1N(CCC1=CCCCC1)C(=O)[C@H](CC(=O)N1CCCC1)C2	/	0	/	/	0	/	/	/
N=c1c(S(=O)(=O)c2ccc(Br)cc2)cc2c(=O)n3ccccc3nc2n1Cc1ccccc1	9	-4	2	-1	3	-2	/	/
CN(CC(=O)Nc1ccc(F)cc1)C(=O)Cn1cnc2ccc([N+](=O)[O-])cc2c1=O	/	1	/	-4	6	-1	/	/
Cc1ccc(-n2nc3c(=O)n(CC(=O)NCc4cccs4)nc(C)c3c2C)cc1	0	-4	-3	-4	4	-2	/	/
COc1ccc(C(=O)OCC(=O)N2CCN(S(=O)(=O)c3ccc(C)cc3)CC2)cc1[N+](=O)[O-]	/	0	/	/	86*	/	2	7
CCCCOc1ccc(N(CC(=O)NC2CCCCC2)C(=O)c2snc(C(N)=O)c2N)cc1	15	-4	4	-7	-8	-3	/	/
Cc1ccccc1Oc1nc2c(C)cccn2c(=O)c1/C=C(\C#N)C(=O)Nc1c(C)n(C)n(-c2ccccc2)c1=O	22	3	-2	-3	28*	-3	49*	35*
COc1cc(CNCCc2c[nH]c3ccccc23)ccc1OCc1ccc(F)cc1	-3	-4	-19	-4	33*	0	14	-1
COc1ccc(/C=C(\C#N)C(=O)Nc2cccc3ncccc23)cc1OC	19	3	20	-1	5	0	/	/
Cc1ccc(/C=C2/SC(=S)N(c3ccc(S(=O)(=O)Nc4nccs4)cc3)C2=O)cc1	19	9	21	-4	11	-2	/	/
COc1cc(/C=C/c2cc(C(F)(F)F)[nH]c(=O)n2)cc(OC)c1OC	/	2	27	-7	31*	-3	47*	43*
CSCCC(NC(=O)c1ccco1)C(=O)O (centres undefined)	-2	0	5	-11	-4	-1	/	/
C(=C\c1ccccc1)/CSc1nnc(-c2ccccn2)n1Cc1ccco1	32	4	-3	-3	34*	1	21	44*
COc1ccc(C(O)C(CN2CCOCC2)c2ccccc2)cc1F (centres undefined)	-5	0	-6	0	5	-1	/	/
COc1ccc(C(=O)/C(=C\c2ccco2)N2C=CC=CC2=C(C#N)C#N)cc1	10	/	-8	-5	80*	-2	97*	102*
CCOC(=O)N/N=C\c1ccc([N+](=O)[O-])o1	3	15	6	0	-9	2	/	/
O=C(c1ccco1)N1CCN(S(=O)(=O)c2ccc(Oc3ccccc3)cc2)CC1	5	-2	-14	-1	50*	1	8	18*
C[C@@H]1CN([C@@H](C)CO)S(=O)(=O)c2ccc(C#CC3CCCCC3)cc2O[C@@H]1CN(C)Cc1cccnc1	/	0	/	/	2	/	/	/
COc1ccc(CNC(=O)c2cccnc2Sc2ccc(Cl)cc2)cc1	2	/	1	-2	89*	2	-6	10
SMILES	HCV core dimer	PRMT1 FP inh	HCV NS3 hel inh	A3G deaminase	ABHD5 PLIN5 PPI	A3A deaminase	ABHD5-PLIN5 conf	HNF4 split-luc
O=C1C=CC(=O)N1Cc1ccccc1	3	-2	7	17	32*	7	4	2
O=C(CCl)N1N=C(c2ccco2)CC1c1ccco1 (centres undefined)	30	38*	28	38	38*	40	25*	22*
COC(=O)C1=C(C)N(Cc2cccc(C(F)(F)F)c2)C(=NCc2ccc(OC)cc2)NC1c1ccccc1 (centres undefined)	/	-5	/	/	/	/	/	/
N#CC(C#N)=C1C=CC=CN1/C(=C\c1ccco1)C(=O)c1ccccc1	-4	10	-6	/	54*	/	102*	110*
Oc1ccccc1C1CC(c2cccs2)=NC(c2cccc(Br)c2)N1 (centres undefined)	-1	10	7	-4	45*	9	23*	49*
N#CC1(NC(=O)COc2cc(F)ccc2[N+](=O)[O-])CCCCC1	/	-2	/	-5	-13	-1	/	/
COCCCN1C(=O)C(CC(=O)NCCN2CCOCC2)CC(C(=O)N2CCOCC2)=C1C (centres undefined)	/	0	/	/	-1	/	/	/
Cc1cc([N+](=O)[O-])nn1CC(=O)NCc1ccc(Cl)cc1	11	-5	-7	3	3	0	/	/
CCN(C(=O)N(CC)c1ccccc1)c1ccccc1	/	1	/	1	1	1	/	/
N#Cc1ccc(C(C(=O)Nc2ccc3c(c2)OCCO3)n2c(=O)c(-c3ccco3)nc3ccccc32)cc1 (centres undefined)	/	3	/	/	31*	/	32*	8
Cc1nc([N+](=O)[O-])c(Br)n1Cc1ccc(Cl)c(Cl)c1	/	-2	-7	/	24*	/	35*	38*
C=CCN(C)CC#Cc1ccc(OC)cc1	/	-2	/	/	/	/	/	/
CCN1CCN(Cc2c(O)ccc3c2O/C(=C\C=C\c2ccccc2)C3=O)CC1	5	22*	36*	1	34*	-4	23*	19*
CS(=O)(=O)c1ncc(Cl)c(C(=O)Nc2ccc(OC(F)F)cc2)n1	3	/	-5	-10	75*	-5	89*	103*
CSc1ccc2c(c1)C(N1CCN(C)CC1)Cc1ccc(F)cc1S2 (centres undefined)	-1	1	/	-3	26*	-13	18	3
Cc1cc2nc(-c3cccc(Br)c3)c(Cc3ccccc3)n2c(C)c1Br	/	7	/	/	28*	/	32*	17*
